ChEMBL document CHEMBL4665734, “Optimization of globomycin analogs as novel gram-negative antibiotics” (Bioorg Med Chem Lett, 2020)
≈ marks a conversion by molar mass, not a printed value. Starred links: 1 amine or outer side, 2 acyl side, 3 side chain; linkers in the order of their positions; H or OH if unused. Non-standard residues stand in square brackets, D forms with d. Residues, ends and D or L forms follow the SMILES beside them. Groups on a side chain read outwards from the residue. *: point of attachment. X1 = CCCCCC[C@@H](OC[C@@H](C)N[*:1])[C@@H](C)C(=O)[*:2]; Gly(cHept) = N[C@H](C(=O)O)C1CCCCCC1; Propyl(3-guanidino) = N=C(N)NCCC*; NMeL = CN[C@@H](CC(C)C)C(=O)O; Chg = N[C@H](C(=O)O)C1CCCCC1; NMeNva = CCC[C@H](NC)C(=O)O; Propyl(3-NMe2) = CN(C)CCC*; X13 = N[C@H]1C[C@H](N*)C1; hSer = N[C@@H](CCO)C(=O)O; X14 = NCCN1CC[C@H](*)C1; Dap = NC[C@H](N)C(=O)O; Propyl(3-NH2) = NCCC*; CO = O=C([*:1])[*:2]; NH(CH2)3NH2 = NCCCN*; X12 = NCC(CN)*; X11 = NCCCC*

How the values were obtained:
Escherichia coli = test: Inhibition of LspA in Escherichia coli CFT073imp4213 harboring outer membrane-permeable mutant assessed as inhibition of bacterial growth
Method in brief: (§1)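 Read-out is the minimum inhibitory concentration, reported in µM.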

[1] = Growth inhibition of Staphylococcus aureus USA300
[2] = Lipophilicity, logD of the compound at pH 7.4; conditions: buffer, pH 7.4, logD
Escherichia coli CFT073 = test: Inhibition of LspA in wild type Escherichia coli CFT073 assessed as inhibition of bacterial growth; method in brief: as §1
[3] = Stability of the compound in mouse plasma assessed as parent compound remaining after 24 hrs; assay type: ADME, cell-free; conditions: read-out: Stabilty
Method in brief: (§2)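 Test compound incubated for 24 hour in human, rat or mouse plasma. Stability is reported as the percentage of parent compound remaining.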

[4] = Stability of the compound in human plasma assessed as parent compound remaining after 24 hrs; assay type: ADME, cell-free; conditions: read-out: Stabilty; method in brief: as §2

Row | Compound | MIC (Escherichia coli) [µM] | MIC [1] [µM] | logD [2] | MIC (Escherichia coli CFT073) [µM] | remaining at 24 h [3] [%] | remaining at 24 h [4] [%]
1 | CCCCCC[C@H]1OC[C@@H](C)NC(=O)[C@H](CN(C)CCCN)NC(=O)[C@H](CN)NC(=O)[C@H](C2CCCCCC2)NC(=O)[C@H](CCC)N(C)C(=O)[C@@H]1C | 0.39 (≈ 0.287 µg/mL) | 100 (≈ 73.7 µg/mL) | 1.8 | 8.8 (≈ 6.49 µg/mL) | – | –
2 | COC(C)(C)CCCCCC[C@H]1OC(=O)CNC(=O)[C@H]([C@H](C)O)NC(=O)[C@H](CN)NC(=O)[C@H](C2CCCCC2)NC(=O)[C@H](CC(C)C)N(C)C(=O)[C@@H]1C | 0.048 (≈ 0.0361 µg/mL) | > 100 | 2.8 | 2.2 (≈ 1.66 µg/mL) | – | –
3 | CCCCCC[C@H]1OC(=O)CNC(=O)[C@H]([C@H](C)O)NC(=O)[C@H](CN)NC(=O)[C@H](C2CCCCCC2)NC(=O)[C@H](CC(C)C)N(C)C(=O)[C@@H]1C | 0.014 (≈ 0.00973 µg/mL) | 50 (≈ 34.7 µg/mL) | 3.4 | 1.1 (≈ 0.764 µg/mL) | – | –
4 | CCCCCC[C@H]1OC[C@@H](C)NC(=O)[C@H](CNCCCN)NC(=O)[C@H](CN)NC(=O)[C@H](C2CCCCCC2)NC(=O)[C@H](CCC)N(C)C(=O)[C@@H]1C | 0.28 (≈ 0.202 µg/mL) | 50 (≈ 36.2 µg/mL) | 1.1 | 3.1 (≈ 2.24 µg/mL) | – | –
5 | CCC[C@H]1C(=O)N[C@@H](C2CCCCCC2)C(=O)N[C@@H](CN)C(=O)N[C@@H]([C@H](C)O)C(=O)NCC(=O)O[C@H](C[C@@H]2CC[C@@H]3CC[C@H]2C3)[C@@H](C)C(=O)N1C | 0.009 (≈ 0.00647 µg/mL) | 25 (≈ 18 µg/mL) | 3.1 | 0.4 (≈ 0.288 µg/mL) | – | –
6 | CCCCCC[C@H]1OC[C@@H](C)NC(=O)[C@H]([C@H](C)O)NC(=O)[C@H](CN)NC(=O)[C@H](C2CCCCC2)NC(=O)[C@H](CC(C)C)N(C)C(=O)[C@@H]1C | 0.034 (≈ 0.0232 µg/mL) | 71 (≈ 48.3 µg/mL) | – | 2.9 (≈ 1.97 µg/mL) | 94 | 93
7 | CCCCCC[C@H]1OCCCNC(=O)[C@H]([C@H](C)O)NC(=O)[C@H](CN)NC(=O)[C@H](C2CCCCC2)NC(=O)[C@H](CC(C)C)N(C)C(=O)[C@@H]1C | 0.39 (≈ 0.266 µg/mL) | 100 (≈ 68.1 µg/mL) | – | 12 (≈ 8.17 µg/mL) | 101 | 96
8 | CCCCCCN1CCCNC(=O)[C@H]([C@H](C)O)NC(=O)[C@H](CN)NC(=O)[C@H]([C@H](C)CC)NC(=O)[C@H](CC(C)C)N(C)C(=O)[C@@H]1C | 12.5 (≈ 8 µg/mL) | > 100 | – | > 100 | 100 | 101
9 | CCCC(C)(C)CC[C@H]1OC(=O)CNC(=O)[C@H]([C@H](C)O)NC(=O)[C@H](CN)NC(=O)[C@H]([C@H](C)CC)NC(=O)[C@H](CC(C)C)N(C)C(=O)[C@@H]1C | 0.034 (≈ 0.0232 µg/mL) | 100 (≈ 68.3 µg/mL) | 3.2 | 3.1 (≈ 2.12 µg/mL) | – | –
10 | CC(C)C[C@H]1C(=O)N[C@@H](C2CCCCC2)C(=O)N[C@@H](CN)C(=O)N[C@@H]([C@H](C)O)C(=O)NCC(=O)O[C@H](CCCCCCC(C)(C)O)[C@@H](C)C(=O)N1C | 0.55 (≈ 0.406 µg/mL) | > 100 | 2.2 | 15 (≈ 11.1 µg/mL) | – | –
11 | CC[C@@H](C)[C@@H]1NC(=O)[C@H](CC(C)C)N(C)C(=O)[C@H](C)[C@@H](CCCCCC(F)(F)F)OC(=O)CNC(=O)[C@H]([C@H](C)O)NC(=O)[C@H](CN)NC1=O | 0.39 (≈ 0.276 µg/mL) | > 100 | 2 | 25 (≈ 17.7 µg/mL) | – | –
12 | CCCCCC[C@H]1OC[C@@H](C)NC(=O)[C@H](COc2ccc(CCN)cc2)NC(=O)[C@H](CN)NC(=O)[C@H](C2CCCCC2)NC(=O)[C@H](CCC)N(C)C(=O)[C@@H]1C | 0.048 (≈ 0.0371 µg/mL) | 25 (≈ 19.3 µg/mL) | 2.4 | 1.6 (≈ 1.24 µg/mL) | – | –
13 | CCCCCC[C@H]1OC[C@@H](C)NC(=O)[C@H](COc2ccc(CN)cc2)NC(=O)[C@H](CN)NC(=O)[C@H](C2CCCCC2)NC(=O)[C@H](CCC)N(C)C(=O)[C@@H]1C | 0.39 (≈ 0.296 µg/mL) | 100 (≈ 75.8 µg/mL) | 2.5 | 6.3 (≈ 4.78 µg/mL) | – | –
14 | CCCCCC[C@H]1OC[C@H](C)NC(=O)[C@H]([C@H](C)O)NC(=O)[C@H](CN)NC(=O)[C@H](C2CCCCC2)NC(=O)[C@H](CC(C)C)N(C)C(=O)[C@@H]1C | 1 (≈ 0.681 µg/mL) | 71 (≈ 48.3 µg/mL) | – | 84 (≈ 57.2 µg/mL) | 93 | 88
15 | CCCCCCCCCC[C@H]1OC(=O)CNC(=O)[C@H]([C@H](C)O)NC(=O)[C@H](CN)NC(=O)[C@H]([C@H](C)CC)NC(=O)[C@H](CC(C)C)N(C)C(=O)[C@@H]1C | 0.011 (≈ 0.00782 µg/mL) | 15 (≈ 10.7 µg/mL) | 4.6 | 2.1 (≈ 1.49 µg/mL) | – | –
16 | CCC[C@H]1C(=O)N[C@@H](C2CCCCCC2)C(=O)N[C@@H](CN)C(=O)N[C@@H]([C@H](C)O)C(=O)NCC(=O)O[C@H](CC2CC3(CCC3)C2)[C@@H](C)C(=O)N1C | 0.009 (≈ 0.00634 µg/mL) | 50 (≈ 35.2 µg/mL) | 2.9 | 0.78 (≈ 0.55 µg/mL) | – | –
17 | CCCCCC[C@H]1OC[C@@H](C)NC(=O)[C@H](CC(=O)NCCCN)NC(=O)[C@H](CN)NC(=O)[C@H](C2CCCCCC2)NC(=O)[C@H](CCC)N(C)C(=O)[C@@H]1C (cyclo(D(NH(CH2)3NH2)[X1][NMeNva][Gly(cHept)][Dap])) | 0.39 (≈ 0.293 µg/mL) | 100 (≈ 75.1 µg/mL) | 1.3 | 18 (≈ 13.5 µg/mL) | – | –
18 | CCCCCC[C@H]1OC[C@@H](C)NC(=O)[C@H](COCCCN)NC(=O)[C@H](CN)NC(=O)[C@H](C2CCCCC2)NC(=O)[C@H](CC(C)C)N(C)C(=O)[C@@H]1C (cyclo([Chg][Dap]S(Propyl(3-NH2))[X1][NMeL])) | 0.28 (≈ 0.203 µg/mL) | 100 (≈ 72.4 µg/mL) | 1.5 | 11 (≈ 7.96 µg/mL) | – | –
19 | CCCCCC[C@H]1OC[C@@H](C)NC(=O)[C@H](COCCCN(C)C)NC(=O)[C@H](CN)NC(=O)[C@H](C2CCCCC2)NC(=O)[C@H](CC(C)C)N(C)C(=O)[C@@H]1C (cyclo([Chg][Dap]S(Propyl(3-NMe2))[X1][NMeL])) | 0.39 (≈ 0.293 µg/mL) | 100 (≈ 75.2 µg/mL) | 2.1 | 25 (≈ 18.8 µg/mL) | – | –
20 | CCCCCC[C@H]1OC[C@@H](C)NC(=O)[C@H](COCCCNC(=N)N)NC(=O)[C@H](CN)NC(=O)[C@H](C2CCCCC2)NC(=O)[C@H](CC(C)C)N(C)C(=O)[C@@H]1C (cyclo([Chg][Dap]S(Propyl(3-guanidino))[X1][NMeL])) | 0.2 (≈ 0.153 µg/mL) | 5 (≈ 3.83 µg/mL) | 2 | 4.4 (≈ 3.37 µg/mL) | – | –
21 | CCCCCC[C@H]1OC[C@@H](C)NC(=O)[C@H](COCCCCN)NC(=O)[C@H](CN)NC(=O)[C@H](C2CCCCC2)NC(=O)[C@H](CC(C)C)N(C)C(=O)[C@@H]1C (cyclo([Chg][Dap]S(X11)[X1][NMeL])) | 0.18 (≈ 0.133 µg/mL) | 56 (≈ 41.3 µg/mL) | 1.7 | 7 (≈ 5.17 µg/mL) | – | –
22 | CCCCCC[C@H]1OC[C@@H](C)NC(=O)[C@H](COCCCCN)NC(=O)[C@H](CN)NC(=O)[C@H](C2CCCCCC2)NC(=O)[C@H](CCC)N(C)C(=O)[C@@H]1C (cyclo([Dap]S(X11)[X1][NMeNva][Gly(cHept)])) | 0.14 (≈ 0.103 µg/mL) | 71 (≈ 52.4 µg/mL) | 1.8 | 6.3 (≈ 4.65 µg/mL) | – | –
23 | CCCCCC[C@H]1OC[C@@H](C)NC(=O)[C@H](COC(CN)CN)NC(=O)[C@H](CN)NC(=O)[C@H](C2CCCCCC2)NC(=O)[C@H](CCC)N(C)C(=O)[C@@H]1C (cyclo([Dap]S(X12)[X1][NMeNva][Gly(cHept)])) | 0.55 (≈ 0.406 µg/mL) | 50 (≈ 37 µg/mL) | 1.1 | 3.1 (≈ 2.29 µg/mL) | – | –
24 | CCCCCC[C@H]1OC[C@@H](C)NC(=O)[C@H](CO[C@H]2CCN(CCN)C2)NC(=O)[C@H](CN)NC(=O)[C@H](C2CCCCCC2)NC(=O)[C@H](CCC)N(C)C(=O)[C@@H]1C (cyclo([Dap]S(X14)[X1][NMeNva][Gly(cHept)])) | 0.2 (≈ 0.156 µg/mL) | 100 (≈ 77.9 µg/mL) | 1.6 | 6.3 (≈ 4.91 µg/mL) | – | –
25 | CCCCCC[C@H]1OC[C@@H](C)NC(=O)[C@H](CNC(=O)N[C@H]2C[C@H](N)C2)NC(=O)[C@H](CN)NC(=O)[C@H](C2CCCCCC2)NC(=O)[C@H](CCC)N(C)C(=O)[C@@H]1C (cyclo([Dap][Dap]([CO-X13])[X1][NMeNva][Gly(cHept)])) | 0.39 (≈ 0.303 µg/mL) | 71 (≈ 55.2 µg/mL) | 1.5 | 12 (≈ 9.34 µg/mL) | – | –
26 | CCCCCC[C@H]1OC[C@@H](C)NC(=O)[C@H](CCOCCCN)NC(=O)[C@H](CN)NC(=O)[C@H](C2CCCCCC2)NC(=O)[C@H](CCC)N(C)C(=O)[C@@H]1C (cyclo([Dap][hSer](Propyl(3-NH2))[X1][NMeNva][Gly(cHept)])) | 0.2 (≈ 0.148 µg/mL) | 100 (≈ 73.8 µg/mL) | 1.7 | 8.8 (≈ 6.49 µg/mL) | – | –
